From ChEMBL document CHEMBL1938351, “The discovery of potent antagonists of NPBWR1 (GPR7)” (Bioorg Med Chem Lett, 2012)
Calls of active or inactive are those of the source. The calls are words filed in the database; no cut-off is given here.

Assays:
[1] = target: T1, Neuropeptides B/W receptor type 1 (Mus musculus, UniProt P49681); test: Displacement of [125]-hNPW23 from mouse NPBWR1 expressed in CHO-K1 cells membrane by scintillation proximity assay; format: cell membranes
T1 sequence (P49681 whole entry): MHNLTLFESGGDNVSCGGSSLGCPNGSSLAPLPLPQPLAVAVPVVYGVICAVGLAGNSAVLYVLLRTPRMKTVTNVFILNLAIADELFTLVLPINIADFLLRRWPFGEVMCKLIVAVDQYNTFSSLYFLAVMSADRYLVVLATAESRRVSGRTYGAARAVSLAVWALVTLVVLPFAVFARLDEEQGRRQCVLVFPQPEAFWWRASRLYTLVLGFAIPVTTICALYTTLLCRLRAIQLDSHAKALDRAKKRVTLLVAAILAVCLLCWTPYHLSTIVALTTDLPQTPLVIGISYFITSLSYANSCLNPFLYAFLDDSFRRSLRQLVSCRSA

[2] = target: T1, Neuropeptides B/W receptor type 1; test: Antagonist activity at mouse NPBWR1 expressed in CHO-K1 cells assessed as inhibition of hNPW23 and forskolin-stimulated cAMP production after 1 hr by TR-FRET assay; format: functional, cell-based
LLC-PK1 = test: P-glycoprotein-mediated efflux in pig LLC-PK1 cells expressing MDR1; format: cell-based; conditions: Sus scrofa
[3] = Metabolic stability in mouse liver microsomes assessed as compound remaining after 30 mins; format: ADME, Microsome; conditions: read-out: Stability
How it was run: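 Compounds were incubated with mouse liver microsomes. The read-out was the percentage of parent compound remaining at 30 min.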

[4] = target: T2, Neuropeptides B/W receptor type 1 (Homo sapiens, UniProt P48145); test: Displacement of [125]-hNPW23 from human NPBWR1 expressed in CHO-K1 cells membrane by scintillation proximity assay; format: cell membranes
T2 sequence (P48145 whole entry): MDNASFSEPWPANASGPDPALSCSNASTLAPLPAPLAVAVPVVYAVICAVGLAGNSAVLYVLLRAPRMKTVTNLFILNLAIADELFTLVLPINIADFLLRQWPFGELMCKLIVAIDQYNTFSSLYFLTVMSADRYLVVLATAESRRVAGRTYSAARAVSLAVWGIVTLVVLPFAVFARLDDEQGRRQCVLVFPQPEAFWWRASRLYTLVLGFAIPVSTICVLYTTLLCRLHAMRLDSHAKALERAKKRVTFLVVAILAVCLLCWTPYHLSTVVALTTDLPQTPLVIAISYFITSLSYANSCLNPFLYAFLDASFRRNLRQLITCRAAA

[5] = target: T2, Neuropeptides B/W receptor type 1; test: Antagonist activity at human NPBWR1 expressed in CHO-K1 cells assessed as inhibition of hNPW23 and forskolin-stimulated cAMP production after 1 hr by TR-FRET assay; format: functional, cell-based

Compound | IC50 [1] [nM] | IC50 [2] [nM] | remaining at 0.5 h [3] [%] | IC50 [4] [nM] | IC50 [5] [nM] | Activity (LLC-PK1)
COc1ccc([C@@H](C)N[C@@H]2CC[C@H](C(=O)N3CCN(c4ccc(Cl)cc4)CC3)[C@@H](c3ccsc3)C2)cc1 | 3720 | 3860 | – | – | – | –
COc1ccc([C@@H](C)N[C@@H]2CC[C@H](C(=O)N3CCN(c4ncccc4Cl)CC3)[C@@H](c3ccsc3)C2)cc1 | – | > 32000 | – | – | – | –
COc1ccc([C@@H](C)N[C@@H]2CC[C@H](C(=O)N3CCN(c4cccc(Cl)n4)CC3)[C@@H](c3ccsc3)C2)cc1 | – | 7490 | – | – | – | –
COc1ccc(C2(N[C@@H]3CC[C@H](C(=O)N4CCN(c5ccc(Cl)cn5)CC4)[C@@H](c4ccsc4)C3)CC2)cc1 | 56 | 523 | – | – | – | –
COc1cccc(C2(N[C@@H]3CC[C@H](C(=O)N4CCN(c5ccc(Cl)cn5)CC4)[C@@H](c4ccsc4)C3)CCC2)c1 | 118 | 1020 | – | – | – | –
O=C([C@H]1CC[C@@H](NC2(c3ccccc3Br)CCC2)C[C@@H]1c1ccsc1)N1CCN(c2ccc(Cl)cn2)CC1 | 2200 | 2210 | – | – | – | –
COc1ccc(C2(N[C@@H]3CC[C@H](C(=O)N4CCN(c5nnc(C(F)(F)F)s5)CC4)[C@@H](c4ccsc4)C3)CCC2)cc1 | – | – | < 10 | – | – | Active
COc1ccc([C@@H](C)N[C@@H]2CC[C@H](C(=O)N3CCN(c4ccc(OC)cn4)CC3)[C@@H](c3ccsc3)C2)cc1 | – | 7300 | – | – | – | –
C[C@@H](N[C@@H]1CC[C@H](C(=O)N2CCN(c3ccc(Cl)cn3)CC2)[C@@H](c2ccsc2)C1)c1ccc(Br)cc1 | 134 | 2630 | – | – | – | –
COc1ccc([C@@H](C)N[C@@H]2CC[C@H](C(=O)N3CCN(c4cc(Cl)ccn4)CC3)[C@@H](c3ccsc3)C2)cc1 | – | 2140 | – | – | – | –
COc1ccc(C(C)(C)N[C@@H]2CC[C@H](C(=O)N3CCN(c4nc5ccccc5o4)CC3)[C@@H](c3ccsc3)C2)cc1 | – | – | < 10 | – | – | Active
COc1ccc([C@@H](C)N[C@@H]2CC[C@H](C(=O)N3CCN(c4ccc(Cl)cn4)CC3)[C@@H](c3ccsc3)C2)cc1 | 25 | 360 | 0 | 324 | 1920 | Active
COc1ccc(C(C)(C)N[C@@H]2CC[C@H](C(=O)N3CCN(c4nc5ccccc5[nH]4)CC3)[C@@H](c3ccsc3)C2)cc1 | – | – | < 10 | – | – | Active
COc1ccc(C2(N[C@@H]3CC[C@H](C(=O)N4CCN(c5nnc(Br)s5)CC4)[C@@H](c4ccsc4)C3)CCC2)cc1 | – | – | < 10 | – | – | Active
COc1ccc(C2(N[C@@H]3CC[C@H](C(=O)N4CCN(c5nc6cc(C)ccc6o5)CC4)[C@@H](c4ccsc4)C3)CCC2)cc1 | – | – | < 10 | – | – | Active
COc1ccc([C@@H](C)N[C@@H]2CC[C@H](C(=O)N3CCN(c4ccc(C)cn4)CC3)[C@@H](c3ccsc3)C2)cc1 | 74 | 400 | – | – | – | –
COc1ccc([C@@H](C)N[C@@H]2CC[C@H](C(=O)N3CCN(c4ccc(C#N)cn4)CC3)[C@@H](c3ccsc3)C2)cc1 | 1140 | 7050 | – | – | – | –
O=C([C@H]1CC[C@@H](NC2(c3ccc(Br)cc3)CCC2)C[C@@H]1c1ccsc1)N1CCN(c2ccc(Cl)cn2)CC1 | 82 | 601 | – | – | – | –
CC(C)(N[C@@H]1CC[C@H](C(=O)N2CCN(c3ccc(Cl)cn3)CC2)[C@@H](c2ccsc2)C1)c1ccc(Cl)cc1 | 27 | 1700 | – | – | – | –
COc1ccc(C2(N[C@@H]3CC[C@H](C(=O)N4CCN(c5nc6ccccc6o5)CC4)[C@@H](c4ccsc4)C3)CCC2)cc1 | – | – | < 10 | – | – | Active
C[C@@H](N[C@@H]1CC[C@H](C(=O)N2CCN(c3ccc(Cl)cn3)CC2)[C@@H](c2ccsc2)C1)c1ccccc1 | 217 | 981 | – | – | – | –
O=C([C@H]1CC[C@@H](NC2(c3cccc(Br)c3)CCC2)C[C@@H]1c1ccsc1)N1CCN(c2ccc(Cl)cn2)CC1 | 160 | 972 | – | – | – | –
COc1ccc(CN[C@@H]2CC[C@H](C(=O)N3CCN(c4ccc(Cl)cn4)CC3)[C@@H](c3ccsc3)C2)cc1 | 1520 | 3590 | – | – | – | –
CC(C)(N[C@@H]1CC[C@H](C(=O)N2CCN(c3ccc(Cl)cn3)CC2)[C@@H](c2ccsc2)C1)c1ccc([N+](=O)[O-])cc1 | 100 | 1100 | – | – | – | –

Further lines, with some results ahead:

IC50 [1] [nM] | IC50 [2] [nM] | remaining at 0.5 h [3] [%] | IC50 [4] [nM] | IC50 [5] [nM] | Compound | Activity (LLC-PK1)
194 | 207 | – | – | – | COc1ccc([C@@H](C)N[C@@H]2CC[C@H](C(=O)N3CCN(c4nccs4)CC3)[C@@H](c3ccsc3)C2)cc1 | –
0.33 | 1.8 | < 10 | – | – | COc1ccc(C2(N[C@@H]3CC[C@H](C(=O)N4CCN(c5nc6ccccc6s5)CC4)[C@@H](c4ccsc4)C3)CCC2)cc1 | Active
– | 200 | – | – | – | COc1ccc([C@@H](C)N[C@@H]2CC[C@H](C(=O)N3CCN(c4ccc(C(F)(F)F)cn4)CC3)[C@@H](c3ccsc3)C2)cc1 | –
0.42 | 0.66 | < 10 | – | – | COc1ccc(C2(N[C@@H]3CC[C@H](C(=O)N4CCN(c5nc6cc(F)ccc6[nH]5)CC4)[C@@H](c4ccsc4)C3)CCC2)cc1 | Active
8.3 | 20 | – | – | – | COc1ccc([C@@H](C)N[C@@H]2CC[C@H](C(=O)N3CCN(c4nc5ccccc5[nH]4)CC3)[C@@H](c3ccsc3)C2)cc1 | –
11 | 43 | – | – | – | COc1ccc(C(C)(C)N[C@@H]2CC[C@H](C(=O)N3CCN(c4ccc(Cl)cn4)CC3)[C@@H](c3ccsc3)C2)cc1 | –
1.1 | 3 | < 10 | 5.9 | 11 | COc1ccc(C2(N[C@@H]3CC[C@H](C(=O)N4CCN(c5nc6ccccc6[nH]5)CC4)[C@@H](c4ccsc4)C3)CCC2)cc1 | Active
2.8 | 18 | – | – | – | COc1ccc([C@@H](C)N[C@@H]2CC[C@H](C(=O)N3CCN(c4nc5ccccc5o4)CC3)[C@@H](c3ccsc3)C2)cc1 | –
0.18 | 1.3 | < 10 | – | – | COc1ccc(C2(N[C@@H]3CC[C@H](C(=O)N4CCN(c5nc6ccc(F)cc6o5)CC4)[C@@H](c4ccsc4)C3)CCC2)cc1 | Active
4.5 | 24 | – | – | – | COc1ccc([C@@H](C)N[C@@H]2CC[C@H](C(=O)N3CCN(c4nc5ccccc5s4)CC3)[C@@H](c3ccsc3)C2)cc1 | –
3.1 | 20 | – | – | – | COc1ccc(C2(N[C@@H]3CC[C@H](C(=O)N4CCN(c5ccc(Cl)cn5)CC4)[C@@H](c4ccsc4)C3)CCC2)cc1 | –
0.2 | 0.86 | < 10 | – | – | COc1ccc(C2(N[C@@H]3CC[C@H](C(=O)N4CCN(c5nc6cc(F)ccc6o5)CC4)[C@@H](c4ccsc4)C3)CCC2)cc1 | Active
17 | 320 | – | – | – | CC(C)(N[C@@H]1CC[C@H](C(=O)N2CCN(c3ccc(Cl)cn3)CC2)[C@@H](c2ccsc2)C1)c1ccc(F)cc1 | –
42 | 115 | – | – | – | COc1ccc([C@@H](C)N[C@@H]2CC[C@H](C(=O)N3CCN(c4nnc(C(F)(F)F)s4)CC3)[C@@H](c3ccsc3)C2)cc1 | –
16 | 211 | – | – | – | Cc1ccc(C(C)(C)N[C@@H]2CC[C@H](C(=O)N3CCN(c4ccc(Cl)cn4)CC3)[C@@H](c3ccsc3)C2)cc1 | –
– | 330 | – | – | – | COc1ccc([C@@H](C)N[C@@H]2CC[C@H](C(=O)N3CCN(c4ccccn4)CC3)[C@@H](c3ccsc3)C2)cc1 | –
14 | 55 | – | – | – | COc1ccc([C@@H](C)N[C@@H]2CC[C@H](C(=O)N3CCN(c4ncc(Br)s4)CC3)[C@@H](c3ccsc3)C2)cc1 | –
